# Sampled rows, rich in hits. Any-hit rate of the full collection: about 1.7%.
# TPT1 inh – inhibitors of Candida albicans tRNA 2'-phosphotransferase TPT1. recombinant caTPT1, FP RNA substrate dephosphorylation. inhibition, % at 5 µM. actives 0.81% (n = 300,000). AID 1962;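 active means inhibition above the mean of all tested compounds plus 3 SD, set per screening campaign, cut at about 24% in these data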;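 further: plate controls were DMSO alone for no effect and ferristatin control at 100 nM for full effect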
# CSN deneddyl inh – CSN deneddylation inhibition; inhibition, % at 12.5 µM; Purified CSN, SCF-Nedd8-OG deneddylation, fluorescence polarization; actives 0.38% (n = 360,000); AID 651999;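 active means pattern-corrected inhibition above about 35%, with an unprinted fluorescence ratio check between 0.5 and 1.5, limit read from the data, passing the limit was not always enough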;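 further: 0% = enzyme with substrate and 100% = substrate without enzyme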
# Target sequence (Q92905 whole entry, looked up, one chain of several): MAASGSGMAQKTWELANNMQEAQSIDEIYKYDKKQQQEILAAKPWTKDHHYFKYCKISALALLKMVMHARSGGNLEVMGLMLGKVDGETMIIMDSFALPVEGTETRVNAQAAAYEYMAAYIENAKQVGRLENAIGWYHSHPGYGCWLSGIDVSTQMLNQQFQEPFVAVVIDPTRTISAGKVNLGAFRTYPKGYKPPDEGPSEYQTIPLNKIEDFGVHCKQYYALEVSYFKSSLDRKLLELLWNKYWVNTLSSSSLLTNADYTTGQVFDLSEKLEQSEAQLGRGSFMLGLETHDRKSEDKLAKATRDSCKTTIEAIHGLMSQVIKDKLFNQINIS
#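 Schedule: reaction 90 min, room temperature / Assay system: HEK293T-derived human Csn5 enzyme / Input: Csn5 at 0.24 nM final / Measure: inhibition of Csn5 cleavage, % / Control set: substrate-only high control, full reaction low control / Technique: fluorescence polarization of the substrate / Buffer or medium: Tris/NaCl/DTT buffer, pH 7.5 / Reagent: SCFSkp2-Nedd8OG substrate at 10 nM final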
# TbMetRS inhib – blocks T. brucei methionyl-tRNA synthetase activity | purified T. brucei MetRS, ATP depletion, Kinase-Glo luminescence | inhibition, % at 11.9 µM | actives 0.4% (n = 360,000);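 active means inhibition above a per-plate cutoff of the control wells' mean inhibition plus 3 SD, cut at about 5.5% in these data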;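 further: 0% = DMSO wells median and 100% = median of wells with control inhibitor compound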
#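 Material: parasite MetRS enzyme / Replication: singlicate, one well per compound / Signal: luminescence of leftover ATP / Schedule: 2 h aminoacylation at 25 °C after 15 min preincubation / Medium: HEPES-MgCl2-KCl buffer plus DTT, spermine, BSA, pyrophosphatase / Doses: 11.9 µM single point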
# IDE cell inh – inhibits human insulin-degrading enzyme in HEK cells. FAbetaB cleavage, fluorescence polarization. inhibition, % at 5.59 µM. actives 0.41% (n = 320,000);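 active means percent inhibition above the average of all tested compounds plus 3 SD, set per screening campaign, cut at about 16% in these data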;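 further: IDE supplied by intact live HEK cells; FP after avidin binding of uncleaved biotin substrate so inhibition keeps polarization high; 0% = DMSO wells and 100% = 60 µM reference IDE inhibitor Ii1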
# IDE cell activ – IDE (human) activation, cell-based; activation, % at 5.96 µM; AID 493087; HEK cells, FAbeta-B cleavage, fluorescence polarization; 0% vehicle, 100% cell-free pure enzyme wells; actives 0.073% (n = 340,000);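 active means activation above the mean of all tested compounds plus 3 SD, set per screening campaign, cut at about 17% in these data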
# HNF4A DNA FP – change in binding of human HNF4 alpha to DNA | actives 0.3% (n = 360,000) | activity change, % at 10 µM | P41235 | HNF4a-FITC DNA binding, fluorescence polarization, 1 h; in the data active means activity change above about 30%, passing the limit was not always enough
# TbMetRS confirm – confirmation of Trypanosoma brucei MetRS inhibitors | shares compounds with TbMetRS inhib | T. brucei MetRS enzyme, luminescence (ATP depletion) | inhibition, % at 11.9 µM | actives 93% (n = 1,400) | AID 624412; in the data active means inhibition above about 7%
# Jurkat cytotox – kills Jurkat cells in T. brucei MetRS counterscreen. Jurkat cells viability, ATP luminescence. AID 624413. actives 12% (n = 1,400). shares compounds with TbMetRS inhib. inhibition, % at 8.3 µM; in the data active means inhibition above about 15%;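 further: 0% = vehicle and 100% = reference inhibitor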
# Tb MetRS inh FP – orthogonal test for Trypanosoma brucei MetRS inhibitors | shares compounds with TbMetRS inhib | purified T. brucei MetRS, fluorescence polarization | inhibition, % at 11.9 µM | actives 44% (n = 1,400) | AID 651607; in the data active means inhibition above about 17%;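 further: 0% = vehicle wells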
# * hit, by the source's call; x = not tested or not shown.
SMILES,TPT1 inh,CSN deneddyl inh,TbMetRS inhib,IDE cell inh,IDE cell activ,HNF4A DNA FP,TbMetRS confirm,Jurkat cytotox,Tb MetRS inh FP
O=C(NCCc1ccc(Cl)cc1)Nc1ccc(Cl)cc1,0,32,71*,0,5,-5,69*,4,55*
Cc1c(NC(=O)COC(=O)c2cccc(F)c2)c(=O)n(-c2ccccc2)n1C,x,-4,0,x,x,0,x,x,x
O=c1c2oc3nc4c(cc3c2ncn1CCCc1ccccc1)CCCC4,0,-1,-1,7,0,-1,x,x,x
O=C(Cn1c(/C=C/c2ccccc2)nc2ccccc21)Nc1ccc(F)cc1,-6,-6,32*,9,-1,1,55*,8,39*
COc1cc(/C=C/C(=O)O)cc(OC)c1O,-3,-4,-1,3,0,-2,x,x,x
O=C(COc1ccc(S(=O)(=O)N2CCOCC2)cc1)Nc1ccc(Br)cc1,x,-4,18*,-1,-2,2,50*,17*,33*
C/C(=N\Nc1nc2ccccc2[nH]1)c1ccc2c(c1)OCO2,0,-5,7.3*,4,-2,-1,8.8*,0,18*
COc1cccc(NC(=O)CSc2nnc3c(n2)[nH]c2ccc(C)cc23)c1,-1,2,80*,-2,1,0,96*,4,93*
C[C@H](CO)N1C[C@H](C)[C@@H](CN(C)C(=O)Nc2ccc(C(F)(F)F)cc2)Oc2ccc(NC(=O)Nc3ccccc3)cc2C1=O,x,-4,6.1*,4,-5,2,18*,7,13
Cc1nc2ccccc2c2oc(C(=O)N3CCc4ccccc4C3)cc12,0,-3,8.7*,4,-3,-3,8.9*,6,11
CCc1noc(C)c1C(=O)N1CCN(S(=O)(=O)c2c(C)c(C)cc(C)c2C)CC1,3,2,0,-7,3,0,x,x,x
COC(=O)C1=C(N)Oc2cc(C)n(Cc3cccnc3)c(=O)c2C1c1cccc(OC)c1OC (stereo not given),0,-5,-1,0,0,-1,x,x,x
COc1ccc(CN2C(=O)Cc3c2nc(N)c2c(N)nc(N4CCOCC4)c(C#N)c32)cc1,10,11,0,7,2,5,x,x,x
O=C(O)CC12CC3CC(C1)CC(n1ncc(NCc4ccco4)c(Cl)c1=O)(C3)C2,-4,-2,-1,7,1,3,x,x,x
NC(=O)CSc1nnc(Cc2csc(Nc3ccccc3)n2)n1Cc1ccccc1,0,0,9.0*,2,1,1,16*,2,1
COc1ccc(-c2nc(CS(=O)(=O)CC(=O)Nc3ccc(Cl)cc3)c(C)o2)cc1,-2,-7,12*,5,0,4,34*,46*,26*
O=C(CNS(=O)(=O)c1c(F)cccc1F)NC1CCCc2ccccc21 (stereo not given),x,-1,0,-5,-4,-3,x,x,x
Cc1nn(-c2ccccc2)c(C)c1/C=C/C(=O)OCC(=O)Nc1ccc(C(N)=O)cc1,x,-1,0,1,1,0,x,x,x
O=C(CNC(=O)OCc1ccccc1)NCC(=O)Oc1ccc([N+](=O)[O-])cc1,x,-5,0,x,2,-1,x,x,x
O=C(Nc1ccc(Cl)cc1)Nc1ccc(S(=O)(=O)Nc2ncccn2)cc1,0,0,6.2*,-5,-2,-2,8.4*,-1,2
COc1cccc(CN2CCCC(C(=O)Nc3ccc(-c4cscn4)cc3)C2)c1 (stereo not given),x,-3,7.4*,x,2,1,28*,11,10
COc1ccc(CCN2Cc3c(N)cccc3C2=O)cc1OC,-1,-3,-1,-3,4,4,x,x,x
O=C(c1cc2c(c(-c3cccc(-c4ccncc4)c3)n1)[C@H](CCO)N(C(=O)c1ccc3c(c1)OCO3)C2)N1CCOCC1,x,-2,0,x,x,2,x,x,x
CC(C)(C)[C@@H]1C=C(C(=O)NCc2ccccc2)O[C@H](OCc2ccc(CO)cc2)C1,2,0,0,6,7,-1,x,x,x
OCC(O)/C=N/Nc1nc(N2CCCCC2)nc(N2CCCCC2)n1 (stereo not given),-1,4,-1,-1,4,0,x,x,x
SMILES,TPT1 inh,CSN deneddyl inh,TbMetRS inhib,IDE cell inh,IDE cell activ,HNF4A DNA FP,TbMetRS confirm,Jurkat cytotox,Tb MetRS inh FP
CCc1cccc(NC(=O)Cn2cc(C=O)c3ccccc32)c1,-1,-1,9.0*,-3,3,0,19*,14,12
Cc1ccc(NC(=O)CN(C)C(=O)c2cc(S(=O)(=O)N(C)C)ccc2N2CCCC2)cc1,1,2,49*,3,4,3,78*,5,52*
O=C(NCc1nc2ccccc2[nH]1)C1=C[C@@H](c2ccccc2)C[C@@H](OCc2ccc(CO)cc2)O1,-2,-5,77*,1,2,1,104*,-4,84*
O=c1c2[nH]c3ccc(F)cc3c2ncn1CC1CCCO1 (stereo not given),-2,1,0,7,0,5,x,x,x
O=C(NCCc1ccncc1)Nc1ccc(Cl)cc1,-2,-2,6.2*,11,5,2,14*,-1,0
CCn1c(COc2ccccc2)nnc1SCC(=O)Nc1ccc(N2CCOCC2)cc1,-1,-1,1,2,1,8,x,x,x
COc1ccc(/C=C/c2nc3sc4c(c3c(=O)o2)CCC4)cc1,-3,110,0,0,5,191,x,x,x
O=C(O)c1ccc(Nc2nc3ccc(Cl)cc3[nH]2)cc1,3,-3,11*,1,8,-1,44*,-3,14
O=C(CSc1nc(-c2ccccc2)nc2c1Cc1ccccc1O2)Nc1ccccc1,-1,x,x,2,x,x,x,x,x
CO/N=C(/CN1CCCCC1)c1ccc(Cl)cc1,-2,-5,-1,-2,-1,7,x,x,x
O=C(N/N=C/c1ccc([N+](=O)[O-])o1)c1cc(-c2ccc(-c3ccccc3)cc2)nc2ccccc12,2,3,0,4,-2,-5,x,x,x
Cc1ccc2c(CC(=O)Nc3cccc(S(=O)(=O)N4CCOCC4)c3)coc2c1,0,2,1,8,-3,2,x,x,x
c1ccc(-c2cnn3c(-c4ccccc4)c(-c4ccccc4)nc3n2)cc1,x,-95,-1,x,-20,-95,x,x,x
